Experimental data taken from ChEMBL document CHEMBL3217604, “4-Alkyloxyimino-cytosine nucleotides: tethering approaches to molecular probes for the P2Y6 receptor” (Medchemcomm, 2013).
Active and inactive are the calls of the source. The calls are words filed in the database; no cut-off is given here.

Assays:
[1] = target: P2Y purinoceptor 2 (Homo sapiens, UniProt P41231); experiment: Agonist activity at human recombinant P2Y2 receptor expressed in human 1321N1 cells using [3H]inositol as substrate assessed as [3H]inositol phosphate formation after 30 mins by liquid scintillation counting analysis; format: functional, cell-based
P2Y purinoceptor 2, sequence (P41231 whole entry): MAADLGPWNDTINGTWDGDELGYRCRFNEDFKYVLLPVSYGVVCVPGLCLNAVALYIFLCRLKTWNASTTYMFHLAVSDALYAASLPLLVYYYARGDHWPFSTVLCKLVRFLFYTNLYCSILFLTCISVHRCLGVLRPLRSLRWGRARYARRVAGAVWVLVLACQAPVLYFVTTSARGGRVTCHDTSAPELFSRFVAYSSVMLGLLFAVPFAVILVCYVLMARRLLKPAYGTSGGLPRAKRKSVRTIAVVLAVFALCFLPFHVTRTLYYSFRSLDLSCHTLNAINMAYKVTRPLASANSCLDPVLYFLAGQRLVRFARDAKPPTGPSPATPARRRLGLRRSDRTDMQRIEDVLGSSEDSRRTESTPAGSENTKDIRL
How it was run: (§1)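 PLC activation measured in 1321N1 human astrocytoma cells stably expressing recombinant hP2Y2, hP2Y4 or hP2Y6 receptor; potency given as EC50 or % activation.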

[2] = target: T1, P2Y purinoceptor 6 (Homo sapiens, UniProt Q15077); experiment: Binding affinity to human recombinant P2Y6 receptor expressed in human 1321N1 cells at 400 nM after 3 hrs by flow cytometry; format: cell-based
T1 sequence (Q15077 whole entry): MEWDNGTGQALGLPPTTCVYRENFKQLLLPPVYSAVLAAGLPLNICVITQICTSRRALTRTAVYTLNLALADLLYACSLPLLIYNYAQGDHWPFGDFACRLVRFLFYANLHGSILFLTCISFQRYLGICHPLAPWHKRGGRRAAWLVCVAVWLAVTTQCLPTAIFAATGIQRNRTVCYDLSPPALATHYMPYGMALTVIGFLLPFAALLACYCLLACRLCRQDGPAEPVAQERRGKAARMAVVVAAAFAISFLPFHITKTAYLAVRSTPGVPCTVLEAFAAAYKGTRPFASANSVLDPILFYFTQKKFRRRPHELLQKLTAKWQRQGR
How it was run: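 FCM histogram of 1321N1-P2Y6R cells after 3 h incubation with 400 nM fluorescent ligand; total, nonspecific and autofluorescence measured; three independent experiments.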

[3] = target: T2, P2Y purinoceptor 14 (Homo sapiens) (UniProt Q15391); experiment: Agonist activity at human P2Y14 receptor expressed in rat C6 cells assessed as inhibition of forskolin-stimulated adenylate cyclase up to 10 uM; format: functional, cell-based
T2 sequence (whole entry): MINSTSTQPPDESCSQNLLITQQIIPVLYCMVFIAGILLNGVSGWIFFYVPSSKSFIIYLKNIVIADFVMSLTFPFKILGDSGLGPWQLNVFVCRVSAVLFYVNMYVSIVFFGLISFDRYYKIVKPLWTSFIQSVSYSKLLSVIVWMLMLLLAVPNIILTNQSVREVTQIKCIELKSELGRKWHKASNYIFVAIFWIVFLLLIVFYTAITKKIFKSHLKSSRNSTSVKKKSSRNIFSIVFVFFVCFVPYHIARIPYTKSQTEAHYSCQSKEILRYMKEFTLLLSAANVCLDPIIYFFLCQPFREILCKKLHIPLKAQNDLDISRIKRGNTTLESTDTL

[4] = target: T1, P2Y purinoceptor 6; experiment: Binding affinity to human recombinant P2Y6 receptor expressed in human 1321N1 cells assessed as surface bound fraction at 400 nM after 60 mins by flow cytometry in sucrose containing media; format: cell-based
How it was run: (§2)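 1321N1-P2Y6R cells incubated with 400 nM fluorescent ligand at 37 °C for 60 min; nonspecific binding with 100 μM UDP; surface fraction in 0.4 M sucrose medium; internalized fraction as acid-insensitive fluorescence after 3 × 5 min acid wash (pH 3.5); fluorescence converted to MESF, nonspecific subtracted.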

[5] = organism: Homo sapiens; experiment: Selectivity ratio of EC50 for human recombinant P2Y2 receptor to EC50 for human recombinant P2Y6 receptor
[6] = target: T1, P2Y purinoceptor 6; experiment: Binding affinity to human recombinant P2Y6 receptor expressed in human 1321N1 cells assessed as compound internalization measured as the acid-insensitive fraction following acid wash at 400 nM after 60 mins by flow cytometry; format: cell-based; how it was run: as §2
[7] = target: T1, P2Y purinoceptor 6; experiment: Binding affinity to human recombinant P2Y6 receptor expressed in human 1321N1 cells at 400 nM after 60 mins by flow cytometry at 400 nM after 60 mins by flow cytometry; format: cell-based; how it was run: as §2
[8] = target: T1, P2Y purinoceptor 6; experiment: Binding affinity to human recombinant P2Y6 receptor expressed in human 1321N1 cells after 2 mins by flow cytometry in presence of MRS2578; format: cell-based
How it was run: (§3)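 1321N1-P2Y6R cells preincubated 30 min with known ligand (UDP 10 μM, MRS2957 0.5 μM, MRS2578 1 μM), then briefly exposed (2 min) to fluorescent agonist; labeling quantified by flow cytometry.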

[9] = target: P2Y purinoceptor 1 (Homo sapiens) (UniProt P47900); experiment: Binding affinity to P2Y1 receptor (unknown origin) expressed in human 1321N1 cells at 400 nM after 60 mins by flow cytometry; format: cell-based
P2Y purinoceptor 1 (Homo sapiens), sequence (P47900 whole entry): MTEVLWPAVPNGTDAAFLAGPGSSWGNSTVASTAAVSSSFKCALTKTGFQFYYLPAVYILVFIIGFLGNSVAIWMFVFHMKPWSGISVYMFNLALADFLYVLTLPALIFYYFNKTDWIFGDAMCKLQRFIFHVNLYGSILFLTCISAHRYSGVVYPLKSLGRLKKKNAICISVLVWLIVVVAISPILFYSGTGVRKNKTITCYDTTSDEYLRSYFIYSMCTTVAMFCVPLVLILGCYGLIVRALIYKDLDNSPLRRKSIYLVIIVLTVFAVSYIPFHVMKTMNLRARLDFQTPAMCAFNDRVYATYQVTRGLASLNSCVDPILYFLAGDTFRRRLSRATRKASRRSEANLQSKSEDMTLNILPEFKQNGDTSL

[10] = target: T1, P2Y purinoceptor 6; experiment: Agonist activity at human recombinant P2Y6 receptor expressed in human 1321N1 cells assessed as compound internalization at 2 uM after 60 mins by confocal microscopy; format: cell-based
How it was run: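 Confocal microscopy of P2Y6R-expressing 1321N1 cells after 60 min at 37 °C with 2 μM fluorescent agonist; cells without ligand served as control.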

[11] = target: T1, P2Y purinoceptor 6; experiment: Binding affinity to human recombinant P2Y6 receptor expressed in human 1321N1 cells at 500 nM after 60 mins by fluorescence microscopy in presence of MRS2578; format: cell-based
How it was run: (§4)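 P2Y6R-expressing 1321N1 cells preincubated 30 min at 37 °C with 500 nM MRS2957 or MRS2578, then exposed to 500 nM fluorescent agonist for 60 min at 37 °C; imaged by fluorescence microscopy (excitation 495 nm, emission 519 nm).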

[12] = target: T1, P2Y purinoceptor 6; experiment: Binding affinity to human recombinant P2Y6 receptor expressed in human 1321N1 cells at 10 nM to 10 uM after 60 mins by flow cytometry relative to control; format: cell-based
How it was run: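 Flow cytometry of 1321N1-P2Y6R and control 1321N1 cells after 60 min with 10 nM to 10 μM fluorescent ligand.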

[13] = target: T1, P2Y purinoceptor 6; experiment: Binding affinity to human recombinant P2Y6 receptor expressed in human 1321N1 cells at 500 nM after 60 mins by fluorescence microscopy in presence of MRS2957; format: cell-based; how it was run: as §4
[14] = organism: Homo sapiens; experiment: Selectivity ratio of EC50 for human recombinant P2Y4 receptor to EC50 for human recombinant P2Y6 receptor
[15] = target: T1, P2Y purinoceptor 6; experiment: Binding affinity to human recombinant P2Y6 receptor expressed in human 1321N1 cells after 2 mins by flow cytometry in presence of MRS2957; format: cell-based; how it was run: as §3
[16] = target: T1, P2Y purinoceptor 6; experiment: Binding affinity to human recombinant P2Y6 receptor expressed in human 1321N1 cells at 500 nM after 3 hrs by flow cytometry in presence of UDP relative to control; format: cell-based
How it was run: (§5)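 Saturation labeling by flow cytometry, 10 nM to 1.5 μM fluorescent ligand, 3 h at 37 °C on 1321N1-P2Y6R cells; nonspecific binding with 100 μM UDP; autofluorescence from ligand-free cells; values as MESF.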

[17] = target: T1, P2Y purinoceptor 6; experiment: Agonist activity at human recombinant P2Y6 receptor expressed in human 1321N1 cells using [3H]inositol as substrate assessed as [3H]inositol phosphate formation after 30 mins by liquid scintillation counting analysis; format: functional, cell-based; how it was run: as §1
[18] = target: T1, P2Y purinoceptor 6; experiment: Binding affinity to human recombinant P2Y6 receptor expressed in human 1321N1 cells at 10 nM to 1.5 uM after 3 hrs by flow cytometry relative to control; format: cell-based; how it was run: as §5
[19] = target: T1, P2Y purinoceptor 6; experiment: Binding affinity to human recombinant P2Y6 receptor expressed in human 1321N1 cells assessed as association rate constant at 400 nM by flow cytometry; format: cell-based
How it was run: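 Flow cytometric kinetics of 400 nM fluorescent ligand binding to 1321N1-P2Y6R cells at 37 °C; nonspecific binding defined with 100 μM UDP; association rate constant k1 derived from time course.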

[20] = target: T1, P2Y purinoceptor 6; experiment: Agonist activity at human recombinant P2Y6 receptor expressed in human 1321N1 cells assessed as compound internalization at 1 uM after 60 mins by confocal microscopy in presence of sucrose; format: cell-based
How it was run: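 P2Y6R-expressing 1321N1 cells incubated with 1 μM fluorescent agonist for 60 min at 37 °C in medium containing 0.4 M sucrose; labeling imaged by confocal microscopy.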

[21] = target: T1, P2Y purinoceptor 6; experiment: Binding affinity to human recombinant P2Y6 receptor expressed in human 1321N1 cells after 2 mins by flow cytometry in presence of UDP; format: cell-based; how it was run: as §3
[22] = target: T3, P2Y purinoceptor 4 (Homo sapiens, UniProt P51582); experiment: Agonist activity at human recombinant P2Y4 receptor expressed in human 1321N1 cells using [3H]inositol as substrate assessed as [3H]inositol phosphate formation at 10 uM after 30 mins by liquid scintillation counting analysis; format: functional, cell-based; how it was run: as §1
T3 sequence (P51582 whole entry): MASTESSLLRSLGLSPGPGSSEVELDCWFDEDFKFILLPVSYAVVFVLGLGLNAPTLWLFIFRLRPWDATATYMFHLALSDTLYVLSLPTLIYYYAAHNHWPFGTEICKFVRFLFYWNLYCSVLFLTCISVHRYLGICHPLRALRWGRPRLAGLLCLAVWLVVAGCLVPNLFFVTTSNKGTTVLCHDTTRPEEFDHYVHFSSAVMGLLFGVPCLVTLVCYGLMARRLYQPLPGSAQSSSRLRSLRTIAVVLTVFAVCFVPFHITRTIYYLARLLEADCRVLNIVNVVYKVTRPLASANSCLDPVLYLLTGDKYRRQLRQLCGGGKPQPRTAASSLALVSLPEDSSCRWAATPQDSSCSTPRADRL

[23] = target: T3, P2Y purinoceptor 4; experiment: Agonist activity at human recombinant P2Y4 receptor expressed in human 1321N1 cells using [3H]inositol as substrate assessed as [3H]inositol phosphate formation after 30 mins by liquid scintillation counting analysis; format: functional, cell-based; how it was run: as §1
[24] = target: T1, P2Y purinoceptor 6; experiment: Binding affinity to human recombinant P2Y6 receptor expressed in human 1321N1 cells at 100 nM to 1 uM by flow cytometry in presence of UDP; format: cell-based
How it was run: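 1321N1 cells with or without P2Y6R labeled with 100 nM to 1 μM Cy5 conjugate; blockade tested with 100 μM UDP; read by flow cytometry.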

Compound: N=c1ccc2c(-c3ccc(C(=O)NCCCCCCn4cc(CCC#Cc5cccc(CO/N=c6/ccn([C@@H]7O[C@H](COP(=O)(O)OP(=O)(O)O)[C@@H](O)[C@H]7O)c(=O)[nH]6)c5)nn4)cc3C(=O)O)c3ccc(N)c(S(=O)(=O)O)c3oc-2c1S(=O)(=O)O
- EC50 [1]: 2.5 µM
- Activity [2]: Active
- inhibition [3]: inactive
- Activity [4]: 17%
- Ratio EC50 [5]: 280
- Activity [6]: 77%
- Activity [7]: 23%
- Activity [8]: inactive
- Activity [9]: inactive
- Activity [10]: Active
- Activity [11]: inactive
- Activity [12]: Active
- Activity [13]: inactive
- Ratio EC50 [14]: > 1100
- Activity [15]: inactive
- Ratio [16]: 4
- EC50 [17]: 0.009 µM
- Activity [18]: Active
- K [19]: 0.019 min⁻¹
- Activity [20]: inactive
- Activity [21]: inactive
- Activity [22]: < 50%

Compound: O=c1[nH]/c(=N\OCc2cccc(Br)c2)ccn1[C@@H]1O[C@H](COP(=O)(O)OP(=O)(O)O)[C@@H](O)[C@H]1O
- EC50 [1]: 6.2 µM
- EC50 [23]: > 10 µM
- Ratio EC50 [5]: 160
- Ratio EC50 [14]: > 260
- EC50 [17]: 0.039 µM

Compound: O=c1[nH]/c(=N\OCc2cccc(I)c2)ccn1[C@@H]1O[C@H](COP(=O)(O)OP(=O)(O)O)[C@@H](O)[C@H]1O
- EC50 [1]: 2.5 µM
- EC50 [23]: 0.352 µM
- EC50 [17]: 0.019 µM

Compound: CC(=O)NCCn1cc(CCOP(=O)(O)OP(=O)(O)OP(=O)(O)OC[C@H]2O[C@@H](n3cc/c(=N/OCc4ccccc4)[nH]c3=O)[C@H](O)[C@@H]2O)nn1
- EC50 [1]: 3.8 µM
- EC50 [23]: 3.3 µM
- EC50 [17]: 0.879 µM

Compound: O=c1[nH]/c(=N\OCc2ccccc2)ccn1[C@@H]1O[C@H](COP(=O)(O)OP(=O)(O)O)[C@@H](O)[C@H]1O
- EC50 ([17]; 1321-n1): 0.026 µM

Compound: C#CCCCOP(=O)(O)OP(=O)(O)OP(=O)(O)OC[C@H]1O[C@@H](n2cc/c(=N/OCc3ccccc3)[nH]c2=O)[C@H](O)[C@@H]1O
- EC50 [17]: > 10 µM
- Activity [22]: < 50%

Compound: CN1/C(=C/C=C/C=C/C2=[N+](CCCCCCC(=O)NCCCCCCn3cc(CCC#Cc4cccc(CO/N=c5/ccn([C@@H]6O[C@H](COP(=O)(O)OP(=O)(O)O)[C@@H](O)[C@H]6O)c(=O)[nH]5)c4)nn3)c3ccccc3C2(C)C)C(C)(C)c2ccccc21
- Activity [24]: inactive
